Data taken from ChEMBL document CHEMBL4689842, “EUbOPEN Chemogenomics Library wave 1” (2021).

Test system: HEK-293T
Assay: Multiplex assay against HEK293T;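 for Population Tubulin-Different-Phenotype (%): share of the cells with healthy nuclei that show this phenotype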
Format: toxicity, cell-based
Conditions: human
How it was run: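 Cells stained live at seeding with Hoechst33342, BioTracker Green Microtubule Cytoskeleton Dye, MitoTracker Red and Annexin V Alexa Fluor 680 were imaged on a CQ1 microscope at 37°C and 5% CO2 after compound addition. Their classification by CellPathfinder machine-learning gating ran from Hoechst high-intensity objects versus normal cells, to healthy, pyknosed or fragmented nuclei among normal cells, to mitotic or apoptotic among pyknosed cells. Tubulin, mitochondrial-mass and membrane-permeability phenotypes are per cents of healthy-nucleus cells.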

[1] = 12 h, 1 µM, compound concentration 1 uM, replicate 1
[2] = 12 h, 1 µM, compound concentration 1 uM, replicate 2
[3] = 12 h, 10 µM, compound concentration 10 uM, replicate 1
[4] = 12 h, 10 µM, compound concentration 10 uM, replicate 2
[5] = 24 h, 1 µM, compound concentration 1 uM, replicate 1
[6] = 24 h, 1 µM, compound concentration 1 uM, replicate 2
[7] = 24 h, 10 µM, compound concentration 10 uM, replicate 1
[8] = 24 h, 10 µM, compound concentration 10 uM, replicate 2
[9] = 48 h, 1 µM, compound concentration 1 uM, replicate 1
[10] = 48 h, 1 µM, compound concentration 1 uM, replicate 2
[11] = 48 h, 10 µM, compound concentration 10 uM, replicate 1
[12] = 48 h, 10 µM, compound concentration 10 uM, replicate 2

SMILES: Cl.NC[C@@H]1O[C@H](C23CC4CC(CC(C4)C2)C3)Cc2c1ccc(O)c2O
- Population Apoptotic (%) [1]: 34%
- Population Fragmented Nuclei (%) [1]: 10%
- Population Healthy Nuclei (%) [1]: 49%
- Population Hoechst High Intensity Objects (%) [1]: 11%
- Population Membrane Permeable-Phenotype (%) [1]: 2%
- Population Mitochondria Different-Phenotype (%) [1]: 80%
- Population Mitotic Cells (%) [1]: 65%
- Population Normal (%) [1]: 88%
- Population Pyknosed Nuclei (%) [1]: 40%
- Population Tubulin-Different-Phenotype (%) [1]: 55%
- Total Cell Count [1]: 321
- Population Apoptotic (%) [2]: 7%
- Population Fragmented Nuclei (%) [2]: 3%
- Population Healthy Nuclei (%) [2]: 47%
- Population Hoechst High Intensity Objects (%) [2]: 2%
- Population Membrane Permeable-Phenotype (%) [2]: 8%
- Population Mitochondria Different-Phenotype (%) [2]: 38%
- Population Mitotic Cells (%) [2]: 92%
- Population Normal (%) [2]: 97%
- Population Pyknosed Nuclei (%) [2]: 48%
- Population Tubulin-Different-Phenotype (%) [2]: 47%
- Total Cell Count [2]: 267
- Population Apoptotic (%) [3]: 60%
- Population Fragmented Nuclei (%) [3]: 10%
- Population Healthy Nuclei (%) [3]: 8%
- Population Hoechst High Intensity Objects (%) [3]: 16%
- Population Membrane Permeable-Phenotype (%) [3]: 0%
- Population Mitochondria Different-Phenotype (%) [3]: 94%
- Population Mitotic Cells (%) [3]: 39%
- Population Normal (%) [3]: 83%
- Population Pyknosed Nuclei (%) [3]: 80%
- Population Tubulin-Different-Phenotype (%) [3]: 58%
- Total Cell Count [3]: 245
- Population Apoptotic (%) [4]: 37%
- Population Fragmented Nuclei (%) [4]: 7%
- Population Healthy Nuclei (%) [4]: 6%
- Population Hoechst High Intensity Objects (%) [4]: 11%
- Population Membrane Permeable-Phenotype (%) [4]: 9%
- Population Mitochondria Different-Phenotype (%) [4]: 54%
- Population Mitotic Cells (%) [4]: 62%
- Population Normal (%) [4]: 88%
- Population Pyknosed Nuclei (%) [4]: 86%
- Population Tubulin-Different-Phenotype (%) [4]: 27%
- Total Cell Count [4]: 204
- Population Apoptotic (%) [5]: 34%
- Population Fragmented Nuclei (%) [5]: 10%
- Population Healthy Nuclei (%) [5]: 65%
- Population Hoechst High Intensity Objects (%) [5]: 13%
- Population Membrane Permeable-Phenotype (%) [5]: 0%
- Population Mitochondria Different-Phenotype (%) [5]: 46%
- Population Mitotic Cells (%) [5]: 65%
- Population Normal (%) [5]: 86%
- Population Pyknosed Nuclei (%) [5]: 24%
- Population Tubulin-Different-Phenotype (%) [5]: 43%
- Total Cell Count [5]: 389
- Population Apoptotic (%) [6]: 12%
- Population Fragmented Nuclei (%) [6]: 4%
- Population Healthy Nuclei (%) [6]: 67%
- Population Hoechst High Intensity Objects (%) [6]: 1%
- Population Membrane Permeable-Phenotype (%) [6]: 11%
- Population Mitochondria Different-Phenotype (%) [6]: 20%
- Population Mitotic Cells (%) [6]: 87%
- Population Normal (%) [6]: 98%
- Population Pyknosed Nuclei (%) [6]: 28%
- Population Tubulin-Different-Phenotype (%) [6]: 52%
- Total Cell Count [6]: 310
- Population Apoptotic (%) [7]: 36%
- Population Fragmented Nuclei (%) [7]: 15%
- Population Healthy Nuclei (%) [7]: 10%
- Population Hoechst High Intensity Objects (%) [7]: 13%
- Population Membrane Permeable-Phenotype (%) [7]: 4%
- Population Mitochondria Different-Phenotype (%) [7]: 78%
- Population Mitotic Cells (%) [7]: 63%
- Population Normal (%) [7]: 86%
- Population Pyknosed Nuclei (%) [7]: 73%
- Population Tubulin-Different-Phenotype (%) [7]: 73%
- Total Cell Count [7]: 258
- Population Apoptotic (%) [8]: 39%
- Population Fragmented Nuclei (%) [8]: 9%
- Population Healthy Nuclei (%) [8]: 14%
- Population Hoechst High Intensity Objects (%) [8]: 15%
- Population Membrane Permeable-Phenotype (%) [8]: 32%
- Population Mitochondria Different-Phenotype (%) [8]: 12%
- Population Mitotic Cells (%) [8]: 60%
- Population Normal (%) [8]: 84%
- Population Pyknosed Nuclei (%) [8]: 76%
- Population Tubulin-Different-Phenotype (%) [8]: 76%
- Total Cell Count [8]: 205
- Population Apoptotic (%) [9]: 14%
- Population Fragmented Nuclei (%) [9]: 11%
- Population Healthy Nuclei (%) [9]: 80%
- Population Hoechst High Intensity Objects (%) [9]: 6%
- Population Membrane Permeable-Phenotype (%) [9]: 6%
- Population Mitochondria Different-Phenotype (%) [9]: 5%
- Population Mitotic Cells (%) [9]: 85%
- Population Normal (%) [9]: 93%
- Population Pyknosed Nuclei (%) [9]: 7%
- Population Tubulin-Different-Phenotype (%) [9]: 17%
- Total Cell Count [9]: 773
- Population Apoptotic (%) [10]: 8%
- Population Fragmented Nuclei (%) [10]: 5%
- Population Healthy Nuclei (%) [10]: 83%
- Population Hoechst High Intensity Objects (%) [10]: 1%
- Population Membrane Permeable-Phenotype (%) [10]: 23%
- Population Mitochondria Different-Phenotype (%) [10]: 3%
- Population Mitotic Cells (%) [10]: 92%
- Population Normal (%) [10]: 98%
- Population Pyknosed Nuclei (%) [10]: 11%
- Population Tubulin-Different-Phenotype (%) [10]: 42%
- Total Cell Count [10]: 440
- Population Apoptotic (%) [11]: 23%
- Population Fragmented Nuclei (%) [11]: 21%
- Population Healthy Nuclei (%) [11]: 10%
- Population Hoechst High Intensity Objects (%) [11]: 15%
- Population Membrane Permeable-Phenotype (%) [11]: 38%
- Population Mitochondria Different-Phenotype (%) [11]: 0%
- Population Mitotic Cells (%) [11]: 76%
- Population Normal (%) [11]: 84%
- Population Pyknosed Nuclei (%) [11]: 67%
- Population Tubulin-Different-Phenotype (%) [11]: 46%
- Total Cell Count [11]: 286
- Population Apoptotic (%) [12]: 55%
- Population Fragmented Nuclei (%) [12]: 11%
- Population Healthy Nuclei (%) [12]: 24%
- Population Hoechst High Intensity Objects (%) [12]: 16%
- Population Membrane Permeable-Phenotype (%) [12]: 56%
- Population Mitotic Cells (%) [12]: 44%
- Population Normal (%) [12]: 83%
- Population Pyknosed Nuclei (%) [12]: 63%
- Population Tubulin-Different-Phenotype (%) [12]: 66%
- Total Cell Count [12]: 190
